Experimental data from different studies.
Target: Serine/threonine-protein kinase D3 (PRKD3, Homo sapiens, UniProt O94806)
Residues used in one study (O94806 1-890): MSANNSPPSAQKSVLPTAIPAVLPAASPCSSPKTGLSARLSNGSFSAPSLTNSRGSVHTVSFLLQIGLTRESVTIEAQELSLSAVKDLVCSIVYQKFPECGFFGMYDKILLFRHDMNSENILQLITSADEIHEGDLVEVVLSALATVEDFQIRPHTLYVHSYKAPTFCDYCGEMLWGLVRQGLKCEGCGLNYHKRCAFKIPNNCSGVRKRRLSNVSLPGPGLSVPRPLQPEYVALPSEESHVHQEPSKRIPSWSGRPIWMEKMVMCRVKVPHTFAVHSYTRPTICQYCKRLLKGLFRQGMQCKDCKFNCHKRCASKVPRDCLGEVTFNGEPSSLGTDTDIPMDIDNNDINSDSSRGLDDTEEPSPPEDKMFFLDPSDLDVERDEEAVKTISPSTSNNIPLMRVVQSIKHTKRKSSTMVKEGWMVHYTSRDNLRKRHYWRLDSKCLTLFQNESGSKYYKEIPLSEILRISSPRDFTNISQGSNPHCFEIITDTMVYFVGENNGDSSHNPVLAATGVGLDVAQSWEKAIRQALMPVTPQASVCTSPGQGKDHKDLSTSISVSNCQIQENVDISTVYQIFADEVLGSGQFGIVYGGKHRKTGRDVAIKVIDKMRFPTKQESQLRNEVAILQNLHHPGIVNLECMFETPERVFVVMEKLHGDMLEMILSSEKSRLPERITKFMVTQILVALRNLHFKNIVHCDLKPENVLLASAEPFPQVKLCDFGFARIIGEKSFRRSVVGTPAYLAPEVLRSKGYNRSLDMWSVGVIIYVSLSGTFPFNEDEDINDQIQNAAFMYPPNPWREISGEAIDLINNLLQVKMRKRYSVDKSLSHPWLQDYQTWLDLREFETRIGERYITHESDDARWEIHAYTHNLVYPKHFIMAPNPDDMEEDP

Cn1cncc1[C@](O)(COc1ccc(C#N)cc1-c1ccc(OC(F)(F)F)cc1)c1ccc(C#N)cc1 gave a remaining binding of 100% (cell-free assay; competition with immobilised ligand; 1 µM).
For Nc1ncc(-c2nc(N3CCOCC3)nc(N3CCOCC3)n2)c(C(F)F)n1, the remaining binding was 67% (binding; competition with immobilised ligand; 10 µM).
For COc1ncccc1-c1cnn2ccc(N3CCN(C(=O)OC(C)C)CC3)nc12, the remaining binding was 100% (binding; competition with immobilised ligand; 1 µM).
Cn1cc(-c2cc(F)cc(N3CCn4c(cc5c4CCCC5)C3=O)c2CO)cc(Nc2ccc(N3CCN(C4COC4)CC3)cn2)c1=O gave an inhibition of 11% (enzyme activity; inhibitor; 0.1 µM).
The remaining signal of O=c1[nH]c2ccccc2n1C1CCN(Cc2ccc(-c3[nH]c4cc5ncnc5cc4nc3-c3ccccc3)cc2)CC1 is reported as 99.5% (cell-free assay; 0.5 µM).
For COc1cc(Nc2ncc(F)c(Nc3ccc4c(n3)NC(=O)C(C)(C)O4)n2)cc(OC)c1OC, the inhibition was 0% (binding; 10 µM).
For Cc1nn(C)cc1-c1nc2c(N3CCN(Cc4ccc(Cl)cc4)CC3)c(Cl)cnc2[nH]1, the remaining binding was 100% (binding; competition with immobilised ligand; 1 µM).
With CC(C)(C)c1cc(C=C(C#N)C#N)cc(Br)c1O the remaining activity was 92.7% (enzyme activity; inhibitor; 0.5 µM).
The remaining binding of N#CC1(c2ccccn2)CCN(Cc2cc(C(=O)O)c(=O)n3ccccc23)CC1 is reported as 98% (cell-free assay; competition with immobilised ligand; 1 µM).
